The structures appear in SMILES notation. pIC50: −log10 of the molar value. Numbered stars: 1 amine (or outer) side, 2 acyl side, 3 side chain; on linkers, the order of the positions; unused ones are H or OH. Square brackets hold non-standard residues; d marks the D form. Peptide text beside a SMILES is read from it. * marks the point of attachment. ξ: configuration not given here. LeuΨ(ξCHOHCH2)Val = CC(C)C[C@H](N[*:1])C(O)C[C@H](C(=O)[*:2])C(C)C; X1 = CC(C)[C@H](C[C@H](O)[C@H](CC1CCCCC1)N[*:1])C(=O)[*:2]; Suberoyl(NMe-taurine) = CN(CCS(=O)(=O)O)C(=O)CCCCCCC(=O)*; X3 = CC(C)C[C@H](N[*:1])[C@@H](O)C[C@H](C(=O)[*:2])C(C)C; NH(2-picolyl-N-oxide) = [O-][n+]1ccccc1CN*; γGlu = O=C(O)[C@H](CCC(=O)[*:2])N[*:1]; NMeH = CN[C@@H](Cc1c[nH]cn1)C(=O)O; NHCH2(2-pyridyl) = c1ccc(CN*)nc1; X4 = O=C(CCCO[P+]([O-])(O)O)*; X5 = O=C(CCCOP(=O)(O)O)*; X2 = O=C(COP(=O)(O)O)*

The assay deals with T1, Renin (Homo sapiens, UniProt P00797).
T1 sequence (P00797 whole entry): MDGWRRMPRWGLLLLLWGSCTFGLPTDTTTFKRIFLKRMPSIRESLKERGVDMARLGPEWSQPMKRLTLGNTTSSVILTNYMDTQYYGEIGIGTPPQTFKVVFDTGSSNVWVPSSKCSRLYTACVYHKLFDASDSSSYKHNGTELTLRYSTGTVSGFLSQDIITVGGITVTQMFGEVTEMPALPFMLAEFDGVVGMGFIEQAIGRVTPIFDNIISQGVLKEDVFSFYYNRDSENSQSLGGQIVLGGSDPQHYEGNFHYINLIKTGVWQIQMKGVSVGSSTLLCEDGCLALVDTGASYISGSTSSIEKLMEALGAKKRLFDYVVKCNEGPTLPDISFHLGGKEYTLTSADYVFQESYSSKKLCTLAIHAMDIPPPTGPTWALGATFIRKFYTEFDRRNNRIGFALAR
Briefly: Inhibition of human plasma renin. The class given is cell-free. The gist of the method: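 IC50 taken as the inhibitor concentration at which 50% of renin enzymatic activity remains.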
Usually pIC50 stands for −log10 of the IC50, conventionally taken in molar units. Regarding `CC(C)CCNC(=O)[C@@H](C[C@H](O)[C@H](CC1CCCCC1)NC(=O)[C@H](Cc1c[nH]cn1)N(C)C(=O)[C@H](Cc1ccccc1)NC(=O)CC(C)(C)N)C(C)C`, the pIC50 is 9.39.
The figure for `CC[C@H](C)[C@H](NC(=O)[C@@H](C[C@H](O)[C@H](CC(C)C)NC(=O)[C@H](Cc1c[nH]cn1)N(C)C(=O)[C@H](Cc1ccccc1)NC(=O)CCCCCCC(=O)N(C)CCS(=O)(=O)O)C(C)C)C(=O)NCc1ccccn1` is 9.18.
Take `CC(C)CCNC(=O)[C@@H](C[C@H](O)[C@H](CC1CCCCC1)NC(=O)[C@H](Cc1c[nH]cn1)N(C)C(=O)[C@H](Cc1ccccc1)NC(=O)[C@@H]1CCCN1C(=O)CC[C@H](N)C(=O)O)C(C)C`: the negative logarithm of the IC50 (pIC50) was 9.55.
The figure for `CC[C@H](C)[C@H](NC(=O)[C@@H](C[C@H](O)[C@H](CC1CCCCC1)NC(=O)[C@H](Cc1c[nH]cn1)N(C)C(=O)[C@H](Cc1ccccc1)NC(=O)CC(C)(C)N)C(C)C)C(=O)NCc1cccc[n+]1[O-]` is 9.37.
Under `CC[C@H](C)[C@H](NC(=O)[C@@H](C[C@H](O)[C@H](CC1CCCCC1)NC(=O)[C@H](Cc1c[nH]cn1)N(C)C(=O)[C@H](Cc1ccccc1)NC(=O)CC(C)(C)N)C(C)C)C(=O)NCc1ccccn1` stands 9.54; under `CC[C@H](C)[C@H](NC(=O)[C@@H](C[C@H](O)[C@H](CC(C)C)NC(=O)[C@H](Cc1c[nH]cn1)N(C)C(=O)[C@H](Cc1ccccc1)NC(=O)CCCCCCC(=O)N(C)CCS(=O)(=O)O)C(C)C)C(=O)NCc1cccc[n+]1[O-]`, 8.92; under `CC[C@H](C)[C@H](NC(=O)[C@@H](CC(O)[C@H](CC(C)C)NC(=O)[C@H](Cc1c[nH]cn1)N(C)C(=O)[C@H](Cc1ccccc1)NC(=O)[C@@H]1CCCN1C(=O)COP(=O)(O)O)C(C)C)C(=O)NCc1cccc[n+]1[O-]` (some centres undefined) (X2-PF[NMeH][LeuΨ(ξCHOHCH2)Val]I-{NH(2-picolyl-N-oxide)}), 8.60.
Consider `CC[C@H](C)[C@H](NC(=O)[C@@H](C[C@H](O)[C@H](CC(C)C)NC(=O)[C@H](Cc1c[nH]cn1)N(C)C(=O)[C@H](Cc1ccccc1)NC(=O)[C@@H]1CCCN1C(=O)COP(=O)(O)O)C(C)C)C(=O)NCc1ccccn1` (X2-PF[NMeH][X3]I-{NHCH2(2-pyridyl)}), for which the pIC50 is 8.80.
The figure for `CC[C@H](C)[C@H](NC(=O)[C@@H](CC(O)[C@H](CC(C)C)NC(=O)[C@H](Cc1cnc[nH]1)N(C)C(=O)[C@H](Cc1ccccc1)NC(=O)[C@@H]1CCCN1C(=O)CCCO[P+]([O-])(O)O)C(C)C)C(=O)NCc1cccc[n+]1[O-]` (some centres undefined) (X4-PF[NMeH][LeuΨ(ξCHOHCH2)Val]I-{NH(2-picolyl-N-oxide)}) is 8.72; for `CC[C@H](C)[C@H](NC(=O)[C@@H](C[C@H](O)[C@H](CC(C)C)NC(=O)[C@H](Cc1c[nH]cn1)N(C)C(=O)[C@H](Cc1ccccc1)NC(=O)[C@@H]1CCCN1C(=O)CCCOP(=O)(O)O)C(C)C)C(=O)NCc1ccccn1` (X5-PF[NMeH][X3]I-{NHCH2(2-pyridyl)}) it is 9.35.
The figure for `CC[C@H](C)[C@H](NC(=O)[C@@H](CC(O)[C@H](CC(C)C)NC(=O)[C@H](Cc1c[nH]cn1)N(C)C(=O)[C@H](Cc1ccccc1)NC(=O)[C@@H]1CCCN1C(=O)CCCCCCC(=O)N(C)CCS(=O)(=O)O)C(C)C)C(=O)NCc1cccc[n+]1[O-]` (some centres undefined) ({Suberoyl(NMe-taurine)}-PF[NMeH][LeuΨ(ξCHOHCH2)Val]I-{NH(2-picolyl-N-oxide)}) is 9.51; for `CC[C@H](C)[C@H](NC(=O)[C@@H](CC(O)[C@H](CC(C)C)NC(=O)[C@H](Cc1c[nH]cn1)N(C)C(=O)[C@H](Cc1ccccc1)NC(=O)[C@@H]1CCCN1C(=O)CCCCCCC(=O)N(C)CCS(=O)(=O)O)C(C)C)C(=O)NCc1ccccn1` (some centres undefined) ({Suberoyl(NMe-taurine)}-PF[NMeH][LeuΨ(ξCHOHCH2)Val]I-{NHCH2(2-pyridyl)}) it is 8.74; for `CC[C@H](C)[C@H](NC(=O)[C@@H](C[C@H](O)[C@H](CC1CCCCC1)NC(=O)[C@H](Cc1c[nH]cn1)N(C)C(=O)[C@H](Cc1ccccc1)NC(=O)[C@@H]1CCCN1C(=O)CC[C@H](N)C(=O)O)C(C)C)C(=O)NCc1cccc[n+]1[O-]` (γGlu-PF[NMeH][X1]I-{NH(2-picolyl-N-oxide)}) it is 9.49.
Under `CC[C@H](C)[C@H](NC(=O)[C@@H](C[C@H](O)[C@H](CC1CCCCC1)NC(=O)[C@H](Cc1c[nH]cn1)N(C)C(=O)[C@H](Cc1ccccc1)NC(=O)[C@@H]1CCCN1C(=O)CC[C@H](N)C(=O)O)C(C)C)C(=O)NCc1ccccn1` (γGlu-PF[NMeH][X1]I-{NHCH2(2-pyridyl)}) stands 9.54.
